Results taken from ChEMBL document CHEMBL3351654, “Synthesis, biological evaluation, and 3D QSAR study of 2-methyl-4-oxo-3-oxetanylcarbamic acid esters as N-acylethanolamine acid amidase (NAAA) inhibitors” (J Med Chem, 2014).
pIC50: −log10 of the molar value.

Target: T1, N-acylethanolamine-hydrolyzing acid amidase (Rattus norvegicus, UniProt Q5KTC7)
T1 sequence (Q5KTC7 whole entry): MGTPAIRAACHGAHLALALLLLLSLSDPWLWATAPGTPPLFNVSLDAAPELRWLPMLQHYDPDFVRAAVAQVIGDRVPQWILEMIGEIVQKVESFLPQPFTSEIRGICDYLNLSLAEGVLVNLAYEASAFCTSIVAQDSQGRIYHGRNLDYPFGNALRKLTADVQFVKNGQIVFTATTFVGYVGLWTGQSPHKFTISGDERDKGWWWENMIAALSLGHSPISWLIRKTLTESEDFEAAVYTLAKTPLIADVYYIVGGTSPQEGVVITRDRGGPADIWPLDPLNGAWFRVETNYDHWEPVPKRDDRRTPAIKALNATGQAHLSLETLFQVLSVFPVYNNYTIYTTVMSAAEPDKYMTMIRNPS
Test: Inhibition of NAAA in Sprague-Dawley rat lung assessed as inhibition of hydrolysis of 10-cis-heptadecenoylethanolamide by UPLC/MS method
Conditions: for IC50: read-out: pIC50 (converted); for pIC50: read-out: IC50
In short: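 Native NAAA enzyme prepared from rat lungs, not a recombinant construct. The substrate, 10-cis-heptadecenoylethanolamide, is an unnatural fatty acid ethanolamide. Inhibition of its hydrolysis was measured, and the median inhibitory concentration (IC50) was reported.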

SMILES | IC50 [nM] | pIC50
C[C@@H]1OC(=O)[C@@H]1NC(=O)OCCCCCl |  | 6.54
Cc1ccc(-c2ccc(COC(=O)N[C@H]3C(=O)O[C@H]3C)cc2)cc1 |  | 7.54
C[C@@H]1OC(=O)[C@@H]1NC(=O)OC(C)(C)C |  | 5.20
Cc1ccc2sc(COC(=O)N[C@H]3C(=O)O[C@H]3C)cc2c1 |  | 7.89
C[C@@H]1OC(=O)[C@@H]1NC(=O)OCc1ccc(C(C)(C)C)cc1 |  | 7.66
C[C@@H]1OC(=O)[C@@H]1NC(=O)OCc1ccc(-c2ccc(C(F)(F)F)cc2)cc1 |  | 7.44
C[C@@H]1OC(=O)[C@@H]1NC(=O)OCc1ccc(-c2ccc(F)cc2)cc1 |  | 7.96
C[C@@H]1OC(=O)[C@@H]1NC(=O)OCc1ccc2c(c1)OCO2 |  | 6.75
C[C@@H]1OC(=O)[C@@H]1NC(=O)OCc1ccc(C2CCCCC2)cc1 |  | 8.15
CCCCCCCOC(=O)N[C@H]1C(=O)O[C@H]1C | 44.7 | 
C[C@@H]1OC(=O)[C@@H]1NC(=O)OCc1ccc(-c2sccc2Br)cc1 |  | 7.55
C[C@@H]1OC(=O)[C@@H]1NC(=O)OCc1ccc(OC2CCCCC2)cc1 |  | 7.64
C[C@@H]1OC(=O)[C@@H]1NC(=O)OCc1ccc(-c2ccsc2)cc1 | 20.9 | 7.66
CCCCCCCC#CCOC(=O)N[C@H]1C(=O)O[C@H]1C |  | 7.11

Now from value to compound:

IC50 [nM] | pIC50 | SMILES
7.24 |  | C[C@@H]1OC(=O)[C@@H]1NC(=O)OCc1ccc(-c2ccccc2)cc1
 | 6.62 | C[C@@H]1OC(=O)[C@@H]1NC(=O)OCCCCCc1ccc(F)cc1
 | 7.70 | C[C@@H]1OC(=O)[C@@H]1NC(=O)OCC#Cc1ccccc1
 | 5.42 | CCCCC1(OC(=O)N[C@H]2C(=O)O[C@H]2C)COC1
85.1 |  | C[C@@H]1OC(=O)[C@@H]1NC(=O)OCCCc1ccccc1
 | 6.12 | CCCCCOC(=O)N[C@H]1C(=O)O[C@H]1C
 | 7.41 | C[C@@H]1OC(=O)[C@@H]1NC(=O)OCCCCCCCc1ccccc1
148 |  | C[C@@H]1OC(=O)[C@@H]1NC(=O)OCCOCCc1ccccc1
 | 5.68 | C[C@@H]1OC(=O)[C@@H]1NC(=O)OCc1ccccc1
52.5 |  | C[C@@H]1OC(=O)[C@@H]1NC(=O)OCCCCCc1ccccc1
 | 6.28 | C[C@@H]1OC(=O)[C@@H]1NC(=O)OC1(CCCCc2ccccc2)COC1
 | 7.82 | CCCCc1ccc(COC(=O)N[C@H]2C(=O)O[C@H]2C)cc1
316 |  | C[C@@H]1OC(=O)[C@@H]1NC(=O)OC(C)(C)CCCCc1ccccc1
51.3 |  | C[C@@H]1OC(=O)[C@@H]1NC(=O)OCCCOCc1ccccc1
